Screening results (PubChem BioAssay)
Biofilm kill mix – mixture kills Candida albicans biofilm cells. C. albicans biofilm persisters + clotrimazole, fluorescence viability; primary screen in compound mixtures of four per well. inhibition, % at 7.6 µM. 120,000 compounds, 0.02% hits. AID 1242;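 active means inhibition above 30.3% in the primary screen of four-compound pools, then above 30% when the compound was retested; inconclusive means passed the primary limit but could not be retested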;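 further: compounds exposed to preformed 24 h biofilms for 48 h; 0% = untreated biofilm control and 100% = clotrimazole plus chlorhexidine kill blank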
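Probe or stimulus – Clotrimazole 50 µg/mL co-treatment · System – C. albicans biofilms · Schedule – 24 h biofilm formation, then 48 h compound exposure, 37 °C · Evaluation – percent inhibition of biofilm viability · Technique – 2-h Alamar Blue fluorescence, 535/590 nm excitation/emission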
Pf gamet viab – kills late stage P. falciparum gametocytes. P. falciparum stage V gametocytes, ATP luminescence, 24 h. inhibition, % at 10.9 µM. 150,000 compounds, 0.065% hits;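 active means inhibition above the mean plus 3 SD of compounds within the control limits, set per campaign, cut at about 38% in these data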;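 further: 0% = DMSO wells and 100% = medium only without gametocytes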
ROMK primary – human ROMK K+ channel modulation, primary screen. B-score at 10 µM. 130,000 compounds, 2% hits. P48048. Tet-inducible ROMK, thallium flux fluorescence; actives lie on both sides;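 active means signal ratio slope over the read window, or its plate-corrected B-score, at least 3 SD from the plate mean, either direction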;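 further: B-score of the F/F0 ratio slope over 7 to 12 s after thallium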
Target sequence (P48048 whole entry, looked up): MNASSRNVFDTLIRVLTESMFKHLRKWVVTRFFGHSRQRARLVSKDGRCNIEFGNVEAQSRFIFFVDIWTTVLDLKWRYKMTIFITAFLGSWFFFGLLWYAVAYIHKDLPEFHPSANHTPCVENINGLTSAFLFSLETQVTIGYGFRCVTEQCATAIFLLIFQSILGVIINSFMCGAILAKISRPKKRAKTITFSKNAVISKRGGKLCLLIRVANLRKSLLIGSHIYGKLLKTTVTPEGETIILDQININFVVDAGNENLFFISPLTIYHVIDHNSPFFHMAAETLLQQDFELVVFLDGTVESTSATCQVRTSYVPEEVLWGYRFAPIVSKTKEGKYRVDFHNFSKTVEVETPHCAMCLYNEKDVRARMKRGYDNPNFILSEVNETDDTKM
ROMK retest – confirmation of human ROMK potassium channel modulators | ROMK thallium flux, fluorescence ratio; hits give low values | 3,000 compounds, 54% hits | shares compounds with ROMK primary | normalized thallium flux (F/F0 slope) at 10 µM;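 active means Flux at 10 µM at least 3 SD below or above vehicle control mean in one or both replicates; inconclusive means no clear call, values can overlap the other calls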
Active calls of the source: *; ? = inconclusive; nt = no result given; ! = a repeat was not active. This is one part of a sample in which hits are shown more often than they occur.

SMILES	Biofilm kill mix	Pf gamet viab	ROMK primary	ROMK retest
O=C(CSc1ccc(-c2ccco2)nn1)NC1CCCCC1	15	nt	nt	nt
CC1(c2nnc(Cc3ccccc3)o2)CC(c2cccc(Cl)c2)=NO1 (stereo not drawn)	13	nt	nt	nt
Cc1nn(-c2ccc(F)cc2)c(C)c1/C=C/C(=O)N1CCNC(=O)C1	12	8	-0.24	nt
COc1ccc(-c2c[n+]3c4n2CCCCC4=C(c2ccc(Br)cc2)C3)cc1	nt	nt	-4.6*	0.052*
CN(C)S(=O)(=O)c1ccc(C(=O)Nc2nc(-c3cc4ccccc4o3)cs2)cc1	21	-12	0.025	nt
c1ccc(CNc2ccc(N3CCOCC3)cc2)cc1	nt	-10	nt	nt
O=C1c2ccccc2C(=O)N1CCCCN(C(=O)c1ccco1)c1ccc(Cl)cc1	nt	nt	-3.4*	0.049*
NC(=O)c1ccc(N2CCCCC2)c(N2C(=O)C3C4C=CC(C4)C3C2=O)c1 (stereo not drawn)	nt	nt	-0.023	nt
O=C(C[C@H]1C/C=C\CCCC(=O)OC[C@H]2CCCN2C1=O)NCCO	nt	-10	nt	nt
Cc1ccc(S(=O)(=O)N2CCCN(S(=O)(=O)c3ccc4c(c3)OCCO4)CC2)cc1	nt	nt	-3.8*	?
CCN(CC)c1ccc(C=Nc2ccc(C)cc2)c(O)c1	4	-4	1.7	nt
O=C(O)COc1ccc(/C=C2\SC(=Nc3ccccc3)N(c3ccccc3)C2=O)cc1	9	2	-0.31	nt
Oc1ccccc1N=Cc1c(O)ccc2ccccc12	19	nt	nt	0.045*
CCCN(Cc1cc2cc(C)ccc2[nH]c1=O)C(=O)c1cccc([N+](=O)[O-])c1	26	-19	nt	nt
Cc1cc(/C=N/NC(N)=S)c(C)n1-c1ccc(Cl)cc1	13	-8	1.7*	0.091
O=C(NNc1ncccc1Cl)c1c(Cl)cccc1Cl	16	4	-0.4	nt
COc1ccc(CCNC(=O)c2ccc(-c3ccc([N+](=O)[O-])cc3)o2)cc1OC	11	3	nt	0.075
COc1ccc(OC)c(-c2cc(C(=O)Nc3c(C)nn(Cc4ccc(Cl)cc4)c3C)no2)c1	nt	nt	-2.6*	0.065*
CC1CCC/C(=N\NC(=O)Nc2ccccc2)C1 (stereo not drawn)	6	4	nt	nt
COC(=O)C1CCN(Cc2cn(-c3ccccc3)nc2-c2ccc3c(c2)OCO3)CC1	7	-19	-0.79	nt
C=CCNc1nc(-c2ccc(O)c(C(N)=O)c2)cs1	nt	-6	0.6	0.082
Cc1c(C(=O)O)sc2nc(CSc3ncc(C(F)(F)F)cc3Cl)[nH]c(=O)c12	12	6	nt	nt
CC(C)CC(C(=O)OCC(=O)Nc1cccc(Cl)c1)N1C(=O)C2CC=CCC2C1=O (stereo not drawn)	13	-12	nt	nt
Cc1ccc(CC(=O)N2CCN(c3ccc([N+](=O)[O-])cc3)CC2)cc1	nt	24	nt	nt
Cc1ccccc1C(=O)NNC(=S)Nc1cccc(C(F)(F)F)c1	13	1	nt	0.064*
SMILES	Biofilm kill mix	Pf gamet viab	ROMK primary	ROMK retest
O=C(C[n+]1cc(-c2ccc(F)cc2)n2c1CCC2)Nc1nc(-c2ccc(F)cc2)cs1	9	-6	nt	nt
CCC(C(=O)NCc1ccco1)N(C(=O)CNS(=O)(=O)c1ccc(C)cc1)c1ccccc1OC (stereo not drawn)	nt	6	0.79	nt
CC(Cc1cccnc1)NC(=O)c1ccccc1OC1CCN(S(C)(=O)=O)CC1 (stereo not drawn)	2	27	0.21	nt
CCN(CC)c1ccc(C=C2C(=O)OC3(CCCCC3)OC2=O)cc1	10	-28	-0.24	nt
COc1cc(C)ccc1OCCOCCOc1ccc([N+](=O)[O-])cc1	14	-1	-1.7*	0.071
Cc1ccc(S(=O)(=O)NCCc2cccs2)cc1	20	-15	nt	nt
CC1C/C(=C/c2ccco2)C(=O)/C(=C/c2ccco2)C1 (stereo not drawn)	13	nt	-1.2	nt
O=C(Nc1ccc(F)cc1)c1ccc(-n2cncn2)c([N+](=O)[O-])c1	-9	-5	0.68	nt
CC(C)Cn1cc(C(=O)NC2CCN(Cc3ccccc3)CC2)c2c3ccccc3n(C)c2c1=O	nt	nt	-2.2*	0.068*
C/C(=N\O)c1sc(-c2ccccc2)nc1C	12	-6	-1.4	nt
COc1ccc(C(=O)N2CCN(c3ccc([N+](=O)[O-])c(NCCc4ccc(OC)c(OC)c4)c3)CC2)cc1	18	nt	nt	0.06*
Cc1cc(C(=O)O)ccc1-c1ccc(/C=C2\NC(=O)N(Cc3ccc(F)cc3)C2=O)o1	22	-18	2.4	nt
CCSC(=S)Nc1c(C)n(C)n(-c2ccccc2)c1=O	-10	7	0.3	nt
O=C(CN1C(=O)NC2(CCCCC2)C1=O)N1CCc2ccccc2C1	12	16	0.64	nt
CCN(CC)CCn1c(-c2ccc(C)cc2)nc(=S)c2c1CC(C)(C)OC2	6	-8	nt	nt
C/C(=N\NC(=O)c1nc2ccccn2c1C)c1cc2ccccc2o1	6	-8	0.11	nt
CCC1Nc2ncnc(N3CCN(c4ccccc4)CC3)c2N(Cc2ccc(Br)cc2)C1=O (stereo not drawn)	nt	9	nt	nt
CN(C)S(=O)(=O)c1ccc(C(=O)Nc2nc(-c3ccccc3)c(C(=O)c3ccccc3)s2)cc1	8	-16	1.2*	0.09
CC(C)c1ccc(CNC(=O)C(=O)NCCCn2ccnc2)cc1	23	7	nt	nt
COc1ccc(C2NC(=O)c3ccccc3N2)cc1OC (stereo not drawn)	nt	-4	0.3	nt
CC1CCC(C(C)C)C(OC(=O)Cn2c(-c3ccc(Br)cc3)[n+](C)c3ccccc32)C1 (stereo not drawn)	11	-38	-6.8*	0.044*
O=C1CN(C(=O)COC(=O)c2cc(S(=O)(=O)N3CCOCC3)ccc2Cl)c2ccccc2N1	19	20	nt	nt
O=C(NCc1ccccc1)c1ccc(Br)cc1	9	-5	-4.5*	?
COc1cc(-c2nc(C)c(C(C)=O)n2O)ccc1OCC(=O)Nc1ccc(Cl)cc1	16	13	-1.8	nt
COC(CNc1ccc([N+](=O)[O-])c(NCC(OC)OC)c1C#N)OC	18	0	-0.37	nt
SMILES	Biofilm kill mix	Pf gamet viab	ROMK primary	ROMK retest
Clc1cccc(C[n+]2cc(-c3ccccc3)n3c2CCC3)c1	20	7	0.46	nt
O=C(C1CCN(Cc2ccc(F)cc2)CC1)N(CCc1ccccc1)Cc1ccccc1	20	nt	-3.5*	0.046*
CC/C(=C\c1oc2cc3ccccc3cc2[n+]1CC)Nc1ccccc1	6	0	nt	0.055*
CCOc1ccc(-c2nn(-c3ccccc3)cc2/C=C2\SC(=S)N(C3CCS(=O)(=O)C3)C2=O)cc1 (stereo not drawn)	nt	-2	-5.4*	0.049*
CCC1CCCCN1C(=O)COc1c(Br)cc(Br)c2cccnc12 (stereo not drawn)	-5	-1	-4.1*	0.059*
COc1ccc(OC)c(-c2cc(C(=O)Nc3c(C)nn(Cc4ccccc4)c3C)no2)c1	nt	3	-2.4	nt
CNC(=O)/C(C#N)=C/c1c(N(Cc2ccccc2)Cc2ccccc2)nc2c(C)cccn2c1=O	2	7	nt	0.059*
CC(=O)Nc1cccc(C(=O)/C=C/c2ccc(Br)cc2)c1	9	3	nt	nt
Cc1c(CCCN)c2ccccc2n1Cc1ccccc1	16	-27	-2.9*	0.05*
CCc1ccc(OCCSc2nc3ccccc3n2CC(=O)O)cc1	nt	0	nt	nt
NC1=NC(c2cccc(O)c2)n2c(nc3ccccc32)N1 (stereo not drawn)	nt	nt	0.62	nt
